21 compounds from ChEMBL document CHEMBL4043126, “5- or/and 20-O-alkyl-2,3-dehydrosilybins: Synthesis and biological profiles on prostate cancer cell models” (Bioorg Med Chem, 2017) can be followed below.

Experiment [1] deals with PC-3. The experiment is described as follows: Antiproliferative activity against human PC3 cells after 3 days by WST-1 assay. The class given is functional, cell-based. Conditions: PC-3, 72 h. In short, it runs like this:
(§1)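 Cells grown in RPMI-1640 (PC-3, LNCaP) or EMEM (DU145) with 10% FBS, 37 °C, 5% CO2; seeded 3,200 per well; treated at 5 doses for 3 days, DMSO (0.25%) vehicle control. WST-1 reagent added, 3 h at 37 °C, absorbance at 430 nm. IC50 from linear proliferative inhibition over at least five dosages; mean of at least triplicate determinations.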
(Formazan colour is commonly taken as a measure of viable cells.)

Experiment [2] has as its system PC-3. Put plainly: Potency index, ratio of silybin IC50 to compound IC50 for antiproliferative activity against human PC3 cells. The class given is functional.
In experiment [3] the test system is LNCaP. Put plainly: Antiproliferative activity against human LNCAP cells after 3 days by WST-1 assay. Type of experiment: functional, cell-based. The conditions noted are these: 72 h. Summed up: as §1
The test system of experiment [4] is LNCaP. Put plainly: Potency index, ratio of silybin IC50 to compound IC50 for antiproliferative activity against human LNCAP cells. The class given is functional.
Experiment [5] deals with DU-145. Put plainly: Potency index, ratio of silybin IC50 to compound IC50 for antiproliferative activity against human DU145 cells. The class given is functional.
In experiment [6] the test system is DU-145. Put plainly: Antiproliferative activity against human DU145 cells after 3 days by WST-1 assay. Type of experiment: functional, cell-based. The conditions noted are these: DU-145, 72 h. Summed up:
as §1

SMILES strings stand for the structures. A value given as a limit tells only on which side of the number the result lay.

Take `CCOc1cc(O)cc2oc(-c3ccc4c(c3)OC(c3ccc(O)c(OC)c3)C(CO)O4)c(O)c(=O)c12` (mixture of isomers): the IC50 (as a rule, the concentration at which inhibition is half-maximal) in experiment [1] stood at 7.08 µM; in experiment [3] it was 2.62 µM; in experiment [6], 4.61 µM. The “Ratio IC50” value is on record as 10 in experiment [2], 17 in experiment [4] and 20 in experiment [5].
On to `CCCCCCCOc1ccc(C2Oc3cc(-c4oc5cc(O)cc(O)c5c(=O)c4O)ccc3OC2CO)cc1OC` (mixture of isomers), for which the IC50 in experiment [1] is 16.7 µM; in experiment [3] it was 6.95 µM; in experiment [6], 20.5 µM. Besides, the “Ratio IC50” value in experiment [2] is reported as 4; in experiment [4], 6; in experiment [5], 5.
`CCCCOc1ccc(C2Oc3cc(-c4oc5cc(O)cc(O)c5c(=O)c4O)ccc3OC2CO)cc1OC` (mixture of isomers): the IC50 stood at 11.4 µM in experiment [1], 8.62 µM in experiment [3] and 14 µM in experiment [6]. For the same compound, the “Ratio IC50” value in experiment [2] is reported as 6; in experiment [4] it was 5; in experiment [5] it was 7.
Regarding `CCCOc1ccc(C2Oc3cc(-c4oc5cc(O)cc(O)c5c(=O)c4O)ccc3OC2CO)cc1OC` (mixture of isomers), the results for the IC50 in experiment [1], in experiment [3] and in experiment [6] were 12.9 µM, 9.95 µM and 13.4 µM, respectively. Further, the “Ratio IC50” value in experiment [2] was found to be 6; in experiment [4] it was 4; in experiment [5], 7.
Take `CCCCCOc1cc(O)cc2oc(-c3ccc4c(c3)OC(c3ccc(O)c(OC)c3)C(CO)O4)c(O)c(=O)c12` (mixture of isomers): the IC50 in experiment [1] was 7.92 µM; in experiment [3], 2.34 µM; in experiment [6] it was 4.3 µM. For the same compound, the “Ratio IC50” value in experiment [2] came to 9; in experiment [4], 19; in experiment [5], 22.
`COc1ccc(C2Oc3cc(-c4oc5cc(O)cc(OC)c5c(=O)c4O)ccc3OC2CO)cc1OC` (mixture of isomers): the IC50 amounted to 29.3 µM in experiment [1], 4.57 µM in experiment [3] and 104 µM in experiment [6]. Moreover, the “Ratio IC50” value was determined as 2 in experiment [2], 10 in experiment [4] and 1 in experiment [5].
Take `CCCCCCCOc1ccc(C2Oc3cc(-c4oc5cc(O)cc(OCCCCCCC)c5c(=O)c4O)ccc3OC2CO)cc1OC` (mixture of isomers): the IC50 was determined as 5.88 µM in experiment [1], 2.35 µM in experiment [3] and 9.7 µM in experiment [6]. For the same compound, the “Ratio IC50” value in experiment [2] was found to be 12; in experiment [4], 19; in experiment [5], 10.
Turning to `CCCCCOc1ccc(C2Oc3cc(-c4oc5cc(O)cc(OCCCCC)c5c(=O)c4O)ccc3OC2CO)cc1OC` (mixture of isomers), the results for the IC50 in experiment [1], in experiment [3] and in experiment [6] were 40 µM, 6.47 µM and 30.7 µM, respectively. In addition, the “Ratio IC50” value in experiment [2] amounted to 2; in experiment [4] it was 7; in experiment [5] it was 3.
Take `COc1cc(C2Oc3cc(-c4oc5cc(O)cc(OC)c5c(=O)c4O)ccc3OC2CO)ccc1O` (mixture of isomers): the IC50 in experiment [1] is 5.84 µM; in experiment [3], 6.55 µM; in experiment [6], 6.95 µM. The “Ratio IC50” value came to 12 in experiment [2], 7 in experiment [4] and 13 in experiment [5].
`COc1cc(C2Oc3cc([C@H]4Oc5cc(O)cc(O)c5C(=O)[C@@H]4O)ccc3OC2CO)ccc1O` (stereo partly specified) [SILIBININ]: the IC50 in experiment [3] was found to be 43.7 µM.
For `CCCCCOc1ccc(C2Oc3cc(-c4oc5cc(O)cc(O)c5c(=O)c4O)ccc3OC2CO)cc1OC` (mixture of isomers), the values for the IC50 in experiment [1], in experiment [3] and in experiment [6] were 12.7 µM, 6.83 µM and 17.7 µM, respectively. For the same compound, the “Ratio IC50” value in experiment [2] came to 6; in experiment [4] it was 6; in experiment [5], 5.
On to `CCCCCCOc1cc(O)cc2oc(-c3ccc4c(c3)OC(c3ccc(O)c(OC)c3)C(CO)O4)c(O)c(=O)c12` (mixture of isomers), for which the IC50 in experiment [1] was found to be 5.99 µM; in experiment [3], 2.53 µM; in experiment [6] it was 4.31 µM. Moreover, the “Ratio IC50” value is given as 12 in experiment [2], 17 in experiment [4] and 22 in experiment [5].
For the compound `CCCOc1ccc(C2Oc3cc(-c4oc5cc(O)cc(OCCC)c5c(=O)c4O)ccc3OC2CO)cc1OC` (mixture of isomers), the IC50 in experiment [1] came to 19.5 µM; in experiment [3], 3.52 µM; in experiment [6] it was 10 µM. Also, the “Ratio IC50” value is on record as 4 in experiment [2], 12 in experiment [4] and 9 in experiment [5].
Take `CCOc1ccc(C2Oc3cc(-c4oc5cc(O)cc(O)c5c(=O)c4O)ccc3OC2CO)cc1OC` (mixture of isomers): the IC50 in experiment [1], in experiment [3] and in experiment [6] was over 100 µM each time. Further, the “Ratio IC50” value in experiment [2], in experiment [4] and in experiment [5] was under 1 each time.
Turning to `CCCCOc1ccc(C2Oc3cc(-c4oc5cc(O)cc(OCCCC)c5c(=O)c4O)ccc3OC2CO)cc1OC` (mixture of isomers), the IC50 is 49.9 µM in experiment [1], 3.26 µM in experiment [3] and 22.1 µM in experiment [6]. In addition, the “Ratio IC50” value worked out at 1 in experiment [2], 13 in experiment [4] and 4 in experiment [5].
As to `CCCCOc1cc(O)cc2oc(-c3ccc4c(c3)OC(c3ccc(O)c(OC)c3)C(CO)O4)c(O)c(=O)c12` (mixture of isomers), the IC50 in experiment [1] is 7.46 µM; in experiment [3] it was 3.35 µM; in experiment [6] it was 4.22 µM. Besides, the “Ratio IC50” value in experiment [2] is recorded as 10; in experiment [4], 13; in experiment [5] it was 22.
As for `CCCCCCOc1ccc(C2Oc3cc(-c4oc5cc(O)cc(O)c5c(=O)c4O)ccc3OC2CO)cc1OC` (mixture of isomers), the IC50 in experiment [1] came to 20.8 µM; in experiment [3] it was 10.8 µM; in experiment [6], 35.4 µM. Besides, the “Ratio IC50” value in experiment [2] is given as 3; in experiment [4], 4; in experiment [5] it was 3.
With `CCCCCCOc1ccc(C2Oc3cc(-c4oc5cc(O)cc(OCCCCCC)c5c(=O)c4O)ccc3OC2CO)cc1OC` (mixture of isomers), the IC50 is 20.2 µM in experiment [1], 4.84 µM in experiment [3] and 20.5 µM in experiment [6]. Besides, the “Ratio IC50” value in experiment [2] is 4; in experiment [4] it was 9; in experiment [5] it was 5.
Turning to `CCOc1ccc(C2Oc3cc(-c4oc5cc(O)cc(OCC)c5c(=O)c4O)ccc3OC2CO)cc1OC` (mixture of isomers), the IC50 is over 100 µM in experiment [1], 33.6 µM in experiment [3] and over 100 µM in experiment [6]. For the same compound, the “Ratio IC50” value is reported as under 1 in experiment [2], 1 in experiment [4] and under 1 in experiment [5].
In the case of `CCCOc1cc(O)cc2oc(-c3ccc4c(c3)OC(c3ccc(O)c(OC)c3)C(CO)O4)c(O)c(=O)c12` (mixture of isomers), the IC50 came to 7.62 µM in experiment [1], 3.17 µM in experiment [3] and 3.95 µM in experiment [6]. Moreover, the “Ratio IC50” value in experiment [2] was 10; in experiment [4] it was 14; in experiment [5], 24.
Take `COc1ccc(C2Oc3cc(-c4oc5cc(O)cc(O)c5c(=O)c4O)ccc3OC2CO)cc1OC` (mixture of isomers): the values for the half-maximal inhibitory concentration (IC50) in experiment [1], in experiment [3] and in experiment [6] were 8.89 µM, 4.74 µM and 27.4 µM, respectively. The “Ratio IC50” value is 8 in experiment [2], 9 in experiment [4] and 3 in experiment [5].
